Measured values: ChEMBL document CHEMBL1148948, “Biotransformation of nobiletin by Aspergillus niger and the antimutagenic activity of a metabolite, 4'-hydroxy-5,6,7,8,3'-pentamethoxyflavone” (2004)
Active and inactive are the calls of the source.

Columns and labels:
Type in all cases: functional, organism-based
Conditions in all cases: Salmonella enterica subsp. enterica serovar Typhimurium
Salmonella typhimurium [1] = test: Antimutagenic activity in Salmonella Typhimurium TA1535 carrying pSK1002 containing umuC'-lacZ fused gene assessed as suppression of furyfuramide-induced SOS response to alteration in DNA synthesis measured by beta-galactosidase activity by Umu test
In short: (§1)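 S. typhimurium TA1535/pSK1002 (umuC′-′lacZ fusion on the plasmid). The overnight culture was diluted 50-fold in fresh TGA medium and grown at 37 °C to A600 0.25-0.30. SOS induction was read as β-galactosidase activity in Miller units. The S9 mix used rat liver S9 (phenobarbital/5,6-benzoflavone-pretreated males) with G-6-P, NADH and NADPH cofactors.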

Salmonella typhimurium [2] = test: Antimutagenic activity in Salmonella Typhimurium TA1535 carrying pSK1002 containing umuC'-lacZ fused gene assessed as suppression of Trp-P-1-induced SOS response to alteration in DNA synthesis measured by beta-galactosidase activity by Umu test; in short: as §1
Salmonella typhimurium [3] = test: Antimutagenic activity in Salmonella Typhimurium TA1535 carrying pSK1002 containing umuC'-lacZ fused gene assessed as suppression of MeIQ-induced SOS response to alteration in DNA synthesis measured by beta-galactosidase activity by Umu test; in short: as §1
Salmonella typhimurium [4] = test: Antimutagenic activity in Salmonella Typhimurium TA1535 carrying pSK1002 containing umuC'-lacZ fused gene assessed as suppression of 0.1 j/M2 UV light-induced SOS response to alteration in DNA synthesis measured by beta-galactosidase activity by Umu test; in short: as §1

Measured: Activity

COc1ccc(-c2cc(=O)c3c(OC)c(OC)c(OC)c(OC)c3o2)cc1OC
active: all assays above
